Tests used:
[1] = test system: Mus musculus; assay: Analgesic activity in Swiss mouse assessed as inhibition of acetic acid-induced writhing response at 50 mg/kg, po administered 1 hr before acetic acid challenge measured for 30 mins relative to control; assay type: functional
Method in brief: (§1)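 Mice of either sex (25–35 g), fasted overnight, dosed by oral gavage with test agent suspended in 0.5% methylcellulose; controls got vehicle alone. Each hind-limb full extension counted as a writhe over 30 min after the noxious agent. % inhibition from treated vs control writhing; groups of 8–10; Student's t-test. Dosing starts at 100 mg/kg, then halved stepwise.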

[2] = test system: Mus musculus; assay: Sedative activity in Swiss mouse assessed as inhibition of spontaneous locomotor activity at 100 mg/kg, po dose measured for every 5 mins up to 90 mins; assay type: organism-based; design: dose 100 mg/kg, route oral
Method in brief: (§2)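 Overnight-fasted mice given compound (0.5% methylcellulose) or vehicle by oral gavage, then housed singly in an activity cage. Locomotion auto-recorded in 5-min intervals for 90 min; pulses of the final 30 min scored. % inhibition versus controls; runs between 9.00 and 13.00; groups of 8–10; Student's t-test.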

[3] = test system: Rattus norvegicus; assay: Acute gastrolesivity in Wistar rat assessed as appearance of gastric damage at 200 mg/kg, po after 5 hrs; assay type: toxicity, organism-based, Stomach; design: dose 200 mg/kg, route oral; details: in vivo
Method in brief: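 Wistar rats (250–300 g), either sex, fasted overnight; compound suspended in 0.5% methylcellulose, single oral gavage at 200 mg kg^-1 (1 mL 100 g^-1). Stomachs excised 5 h later, fixed in 2% formalin, opened along greater curvature, examined by stereomicroscope by blinded observer. Reported as number of animals with gastric damage over treated animals (eight per group).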

[4] = test system: Rattus norvegicus; assay: Antiinflammatory activity against carrageenan-induced paw edema in Wistar rat assessed as inhibition of hind paw edema at 100 mg/kg, po administered 1 hr prior to carrageenan challenge measured after 3 hrs relative to control; assay type: functional
Method in brief: (§3)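 Wistar rats of either sex (250–300 g), fasted overnight, gavaged with compound in 0.5% methylcellulose. 1 h later, 0.1 mL 1% carrageenan injected subcutaneously into the plantar hind paw. Paw volume read by plethysmometer right after injection and 3 h later. Control edema set as 100, % inhibition from swelling difference. Groups of 8–10; Student's t-test.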

[5] = test system: Mus musculus; assay: Analgesic activity in Swiss mouse assessed as inhibition of acetic acid-induced writhing response at 100 mg/kg, po administered 1 hr before acetic acid challenge measured for 30 mins relative to control; assay type: functional; method in brief: as §1
[6] = test system: Rattus norvegicus; assay: Antiinflammatory activity against carrageenan-induced paw edema in Wistar rat assessed as inhibition of hind paw edema at 50 mg/kg, po administered 1 hr prior to carrageenan challenge measured after 3 hrs relative to control; assay type: functional; method in brief: as §3
[7] = test system: Rattus norvegicus; assay: Antiinflammatory activity against carrageenan-induced paw edema in Wistar rat assessed as inhibition of hind paw edema at 25 mg/kg, po administered 1 hr prior to carrageenan challenge measured after 3 hrs relative to control; assay type: functional; method in brief: as §3
[8] = test system: Rattus norvegicus; assay: Antiinflammatory activity against carrageenan-induced paw edema in Wistar rat assessed as inhibition of hind paw edema at 12.5 mg/kg, po administered 1 hr prior to carrageenan challenge measured after 3 hrs relative to control; assay type: functional; method in brief: as §3
[9] = test system: Rattus norvegicus; assay: Antiinflammatory activity against carrageenan-induced paw edema in Wistar rat assessed as inhibition of hind paw edema at 6.25 mg/kg, po administered 1 hr prior to carrageenan challenge measured after 3 hrs relative to control; assay type: functional; method in brief: as §3
[10] = test system: Mus musculus; assay: Analgesic activity in Swiss mouse assessed as inhibition of acetic acid-induced writhing response at 25 mg/kg, po administered 1 hr before acetic acid challenge measured for 30 mins relative to control; assay type: functional; method in brief: as §1
[11] = test system: Mus musculus; assay: Analgesic activity in Swiss mouse assessed as inhibition of acetic acid-induced writhing response at 12.5 mg/kg, po administered 1 hr before acetic acid challenge measured for 30 mins relative to control; assay type: functional; method in brief: as §1
[12] = test system: Mus musculus; assay: Sedative activity in Swiss mouse assessed as inhibition of spontaneous locomotor activity at 50 mg/kg, po dose measured for every 5 mins up to 90 mins; assay type: organism-based; design: dose 50 mg/kg, route oral; method in brief: as §2

Structure (SMILES) | inhibition in vivo at 50 mg/kg [1] | inhibition at 100 mg/kg [2] | Activity [3] | inhibition in vivo at 100 mg/kg [4] | inhibition in vivo at 100 mg/kg [5] | inhibition in vivo at 50 mg/kg [6] | inhibition in vivo at 25 mg/kg [7] | inhibition in vivo at 12.5 mg/kg [8] | inhibition in vivo at 6.25 mg/kg [9] | inhibition in vivo at 25 mg/kg [10] | inhibition in vivo at 12.5 mg/kg [11] | inhibition at 50 mg/kg [12]
CCN(CC)C(=O)c1c(N2CCN(CCO)CC2)c2cccnc2n2ccnc12 | 12% | 39% | Non-toxic | 0% | 41% |  |  |  |  |  |  | 
CCc1nnc2c(C(=O)N(CC)CC)c(N(C)CC(C)C)c3cccnc3n12 | 26% | 60% | Non-toxic | 39% | 92% | 42% | 28% | 8% |  |  |  | 
CCN(CC)C(=O)c1c(NCC(C)C)c2cccnc2n2c(C(C)C)nnc12 | 33% |  | Non-toxic | 70% | 100% | 66% | 61% | 50% | 27% |  |  | 
CCN(CC)C(=O)c1c(N2CCN(Cc3ccccc3)CC2)c2cccnc2n2c(C)cnc12 |  |  |  | 0% | 17% |  |  |  |  |  |  | 
CCN(CC)C(=O)c1c(N2CCN(c3ccccc3OC)CC2)c2cccnc2n2ccnc12 | 0% | 86% | Non-toxic | 16% | 63% |  |  |  |  |  |  | 
CCN(C)C(=O)c1c(NC(C)C)c2cccnc2n2c(C(C)C)nnc12 | 0% | 96% | Non-toxic | 46% | 82% | 0% |  |  |  |  |  | 
CCN(CC)C(=O)c1c(NCC(C)C)c2cccnc2n2ccnc12 | 48% | 68% | Non-toxic | 0% | 71% |  |  |  |  | 48% | 0% | 28%
C=CCNc1c(C(=O)N(CC)CC)c2nnc(C(C)C)n2c2ncccc12 | 28% | 64% | Non-toxic | 60% | 79% | 49% | 52% | 32% | 25% |  |  | 
CCN(CC)C(=O)c1c(N2CCN(C)CC2)c2cccnc2n2c(C)cnc12 | 86% | 80% | Non-toxic | 0% | 85% |  |  |  |  | 83% | 21% | 20%
CC(C)CNc1c(C(=O)N2CCN(C)CC2)c2nnc(C(C)C)n2c2ncccc12 | 29% | 0% | Non-toxic | 0% | 48% |  |  |  |  |  |  | 
CCN1CCN(c2c(C(=O)N(CC)CC)c3nccn3c3ncccc23)CC1 | 30% | 67% | Non-toxic | 5% | 80% |  |  |  |  |  |  | 
CCN(CC)C(=O)c1c(N2CCN(Cc3ccccc3)CC2)c2cccnc2n2ccnc12 | 0% | 42% | Non-toxic | 26% | 46% | 10% |  |  |  |  |  | 
CCN(CC)C(=O)c1c(NC(C)C)c2cccnc2n2c(C(C)C)nnc12 | 54% |  | Non-toxic | 81% | 83% | 75% | 75% | 68% |  | 33% | 0% | 64%
CCN(CC)C(=O)c1c(NC)c2cccnc2n2c(C)cnc12 | 0% | 55% | Non-toxic | 38% | 73% | 20% |  |  |  |  |  | 
CCN1CCN(c2c(C(=O)N(CC)CC)c3ncc(C)n3c3ncccc23)CC1 | 48% | 63% | Non-toxic | 10% | 83% |  |  |  |  | 54% | 0% | 46%
CCOC(=O)c1cn2c(n1)c(C(=O)N(CC)CC)c(N1CCN(C)CC1)c1cccnc12 | 2% | 0% | Non-toxic | 0% | 75% |  |  |  |  |  |  | 
CCCN(C)c1c(C(=O)N(CC)CC)c2nnc(C(C)C)n2c2ncccc12 | 37% | 62% | Non-toxic | 71% | 71% | 55% | 42% | 44% | 23% |  |  | 
CCN(CC)C(=O)c1c(N2CCN(C)CC2)c2cccnc2n2c(N(C)C)cnc12 | 16% | 44% | Non-toxic | 0% | 83% |  |  |  |  |  |  | 30%
CCNc1c(C(=O)N(CC)CC)c2nccn2c2ncccc12 | 2% | 89% | Non-toxic | 29% | 60% | 26% | 25% | 0% |  |  |  | 
CCN(CC)C(=O)c1c(N2CCN(C)CC2)c2cccnc2n2ccnc12 | 74% | 77% | Non-toxic | 0% | 80% |  |  |  |  | 56% | 32% | 41%
CCN(CC)C(=O)c1c(NCC(C)C)c2cccnc2n2c(C)cnc12 |  |  |  | 0% | 0% |  |  |  |  |  |  | 

From ChEMBL document CHEMBL1156763, “1,8-Naphthyridines VIII. Novel 5-aminoimidazo[1,2-a] [1,8]naphthyridine-6-carboxamide and 5-amino[1,2,4]triazolo[4,3-a] [1,8]naphthyridine-6-carboxamide derivatives showing potent analgesic or anti-inflammatory activity, respectively, and completely devoid of acute gastrolesivity” (Eur J Med Chem, 2010)
